This note sets out measurements from ChEMBL document CHEMBL1159065, “Conjugates of desferrioxamine B (DFOB) with derivatives of adamantane or with orally available chelators as potential agents for treating iron overload” (J Med Chem, 2010).

The nature of data set [1]: Partition coefficient, log P by shake flask method. In kind it is physicochemical. As to conditions: octanol/water.
Data set [2] addresses Serotransferrin (Homo sapiens) (UniProt P02787). Briefly: Inhibition of [59Fe] uptake from [59Fe]transferrin in human SK-N-MC cells at 50 uM after 3 hrs relative to relative to desferrioxamine B. In kind it is cell-based. The procedure, abridged:
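SK-N-MC cells incubated with 59Fe-Tf (0.75 μM) plus chelator (50 μM), 3 h at 37 °C; washed four times in ice-cold PBS, then Pronase (1 mg/mL) 30 min at 4 °C. Pronase-insensitive pellet after centrifugation taken as internalized 59Fe, expressed as % of untreated control. Mean ± SD, three experiments, triplicate determinations each.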

Data set [3] relates to SK-N-MC. Briefly: Induction of [59Fe] mobilization in human SK-N-MC cells prelabeled with [59Fe]transferrin at 50 uM after 3 hrs relative to untreated control. The format is functional. The procedure, abridged:
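Cells prelabeled with 59Fe-Tf (0.75 μM), 3 h, 37 °C; washed four times in ice-cold PBS, then exposed to chelator (50 μM) 3 h at 37 °C. Medium removed by Pasteur pipet; gamma counting of cell pellet and supernatant gives released 59Fe as % of cellular 59Fe. Mean ± SD, three experiments, triplicate determinations each.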

Data set [4] is described as follows: Toxicity in MDCK cells by MTT method. The format is cell-based, Canis lupus familiaris. As to conditions: dog. The essentials:
(§1)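 MTT proliferation assay giving IC50; MTT colour checked proportional to viable cell number by Trypan blue (SK-N-MC) or total cell protein (MDCK II). SK-N-MC grown as in earlier work; MDCK II cultured by standard procedures.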

A short description of data set [5]: Partition coefficient, log P by RP-HPLC. The format is physicochemical. As to conditions: octanol/water.
The nature of data set [6]: Toxicity in human SK-N-MC cells by MTT method. In kind it is cell-based. The essentials:
as §1

A short description of data set [7]: Solubility in water. The format is physicochemical.
Data set [8] deals with Serotransferrin (Homo sapiens) (UniProt P02787). Put plainly: Inhibition of [59Fe] uptake from [59Fe]transferrin in human SK-N-MC cells assessed as at 50 uM after 3 hrs relative to untreated control; values are per cent of control.
Serotransferrin (Homo sapiens), sequence (P02787 whole entry): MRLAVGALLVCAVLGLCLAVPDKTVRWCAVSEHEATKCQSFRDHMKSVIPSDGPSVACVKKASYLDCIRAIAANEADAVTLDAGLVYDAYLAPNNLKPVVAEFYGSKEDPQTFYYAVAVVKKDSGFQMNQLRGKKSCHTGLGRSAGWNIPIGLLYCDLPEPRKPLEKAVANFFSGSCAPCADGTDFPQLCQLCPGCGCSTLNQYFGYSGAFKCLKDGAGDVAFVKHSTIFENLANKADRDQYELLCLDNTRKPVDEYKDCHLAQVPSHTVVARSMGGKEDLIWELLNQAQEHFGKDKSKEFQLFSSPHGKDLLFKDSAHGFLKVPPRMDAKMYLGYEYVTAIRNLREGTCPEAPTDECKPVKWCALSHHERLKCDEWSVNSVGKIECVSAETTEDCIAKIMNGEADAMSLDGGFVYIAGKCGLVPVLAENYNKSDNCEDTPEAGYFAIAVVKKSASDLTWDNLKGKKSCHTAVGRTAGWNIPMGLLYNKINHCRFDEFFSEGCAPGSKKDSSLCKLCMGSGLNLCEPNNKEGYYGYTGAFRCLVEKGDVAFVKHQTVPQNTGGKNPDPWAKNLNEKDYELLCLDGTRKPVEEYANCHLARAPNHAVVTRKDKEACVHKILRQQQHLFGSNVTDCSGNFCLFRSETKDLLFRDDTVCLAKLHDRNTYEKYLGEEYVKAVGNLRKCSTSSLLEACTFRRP
Data set [9] relates to SK-N-MC. Put plainly: Induction of [59Fe] mobilization in human SK-N-MC cells prelabeled with [59Fe]transferrin at 50 uM after 3 hrs relative to desferrioxamine B. In kind it is functional. The procedure, abridged: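 Cells were prelabeled with 59Fe-Tf (0.75 μM) for 3 h at 37 °C, washed four times with ice-cold PBS, then exposed to chelator (50 μM) for 3 h at 37 °C. Released 59Fe in the medium and cell-pellet 59Fe were counted by γ-counter. DFOB was run in parallel. Data are mean ± SD of three experiments, each with triplicate determinations.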

In brackets after ≈: the same amount, converted by molar mass. Activity calls are given as the source filed them. The rule behind the calls is not given here.

Consider `CC(=O)N(O)CCCCCNC(=O)CCC(=O)N(O)CCCCCNC(=O)CCC(=O)N(O)CCCCCNC(=O)COc1ccc(C)cc1`, for which the logP was found to be 1.68 in data set [1] and 0.93 in [5]. The inhibition result in data set [2] was “Active”. In the data set on SK-N-MC [3], the outcome was Active. For the same molecule, the 50% inhibitory concentration (IC50) was > 150 µM in [4] and > 200 µM in data set [6].

With `CC(=O)N(O)CCCCCNC(=O)CCC(=O)N(O)CCCCCNC(=O)CCC(=O)N(O)CCCCCN` [DEFEROXAMINE], the Activity in the data set with SK-N-MC [3] was found to be 12%. Besides, the figures for the IC50 in data set [4] and in data set [6] were 9.49 µM and 16 µM, respectively. The amount in solution in data set [7] (solubility) came to 400 mM (≈ 224 mg/mL). Further, in [8], the residual activity came to 87%.

On to `Cc1c(O)c(=O)ccn1C` [DEFERIPRONE], for which the logP in data set [1] is -1.02. Further, the result with SK-N-MC [3] was inactive. For the same molecule, the IC50 in [6] was found to be 166 µM.

With `c1ccc2c(c1)oc1ccccc12` [DIBENZOFURAN], in data set [1], the logP is 4.04.

Take `CC(=O)N(O)CCCCCNC(=O)CCC(=O)N(O)CCCCCNC(=O)CCC(=O)N(O)CCCCCNC(=O)C12CC3CC(CC(C3)C1)C2`: the “fold change (FC)” value in the data set with SK-N-MC [9] stood at 2.2. The logP in data set [1] was found to be 2.11; in data set [5], 1.29. Also, the inhibition result in [2] was “Active”. In addition, the half-inhibitory concentration (IC50) in data set [4] came to 119 µM; in data set [6] it was 174 µM.

On to `c1ccc2ccccc2c1`, for which the logP in data set [1] stood at 3.32.

Take `CC(=O)N(O)CCCCCNC(=O)CCC(=O)N(O)CCCCCNC(=O)CCC(=O)N(O)CCCCCNC(=O)CC12CC3CC(CC(C3)C1)C2`: the “fold change (FC)” value with SK-N-MC [9] is given as 2.8. For the same molecule, the logP in data set [1] came out at 2.21; in data set [5] it was 1.47. In [2], the inhibition result was “Active”. Also, the results for the IC50 in [4] and in [6] were 226 µM and 167 µM, respectively.

With `CC(=O)N(O)CCCCCNC(=O)CCC(=O)N(O)CCCCCNC(=O)CCC(=O)N(O)CCCCCNC(=O)Cn1ccc(=O)c(O)c1C`, the logP in data set [1] was -1.29; in [5], -1.16. For the same molecule, the IC50 was > 300 µM in data set [4] and > 200 µM in data set [6].

Regarding `COC(=O)c1ccccc1C(=O)OC` [DIMETHYL PHTHALATE], in data set [1], the logP came to 1.61.

Regarding `CC(=O)N(O)CCCCCNC(=O)CCC(=O)N(O)CCCCCNC(=O)CCC(=O)N(O)CCCCCNC(=O)C12CC3CC(CC(O)(C3)C1)C2`, the logP in data set [1] was 0.29; in data set [5] it was -0.11. In the data set with SK-N-MC [3], the result was inactive. Further, the IC50 was > 100 µM in [4] and > 200 µM in data set [6].

`CN(C)C(=S)NN=C(c1ccccn1)c1ccccn1`: the residual activity in [8] turned out to be 12%.

For the molecule `CC(=O)N(O)CCCCCNC(=O)CCC(=O)N(O)CCCCCNC(=O)CCC(=O)N(O)CCCCCNC(=O)c1ccc(-n2nc(-c3ccccc3O)nc2-c2ccccc2O)cc1`, the logP amounted to 2.17 in data set [1] and 3.02 in data set [5]. Besides, the inhibition result in data set [2] is “Active”. Besides, in the data set with SK-N-MC [3], the outcome was Active. Besides, the IC50 was 23.4 µM in data set [4] and 20.6 µM in data set [6].

For `CC(=O)N(O)CCCCCNC(=O)CCC(=O)N(O)CCCCCNC(=O)CCC(=O)N(O)CCCCCNC(=O)C12CC3CC(C)(CC(C)(C3)C1)C2`, the “fold change (FC)” value with SK-N-MC [9] is reported as 3. Further, the logP was determined as 2.92 in data set [1] and 1.95 in data set [5]. The inhibition result in data set [2] is “Active”. The IC50 came out at 163 µM in [4] and 92.4 µM in data set [6]. Also, the residual activity in data set [8] came to 18%.

Molecule `O=C(O)c1ccc(-n2nc(-c3ccccc3O)nc2-c2ccccc2O)cc1` [DEFERASIROX] showed a logP in [1] of 3.8. The IC50 in [6] worked out at 20.5 µM. Moreover, the residual activity in [8] stood at 39%.
